Screening data as filed in PubChem BioAssay.
CSN inh: inhibitors of CSN-mediated cullin deneddylation, primary screen, biochemical, fluorescence polarization, uHTS | AID 651999, 2013 | inhibition, % at 12.5 µM | hit rate 0.38% among 360,000 | Purified CSN, SCF-Nedd8-OG deneddylation | COP9 signalosome complex subunit 5 (Homo sapiens), Q92905;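 active = pattern-corrected inhibition above about 35%, with an unprinted fluorescence ratio check between 0.5 and 1.5, limit read from the data, passing the limit was not always enough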;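 also: 0% = enzyme with substrate and 100% = substrate without enzyme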
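Assay system: HEK293T-derived human Csn5 enzyme; quantity: 0.24 nM enzyme; medium: Tris/NaCl/DTT buffer, pH 7.5; also added: substrate SCFSkp2-Nedd8OG, 10 nM; doses: 12.5 µM compound; schedule: 90 min reaction at room temperature; signal: FP; read-out: % inhibition of substrate cleavage by Csn5; benchmarks: substrate-only high control, full reaction low control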
ARFGAP1 inhibitor: inhibitors of rat ARFGAP1 GAP activity, primary screen, biochemical, fluorescence polarization, GDP tracer; ADP-ribosylation factor GTPase-activating protein 1 (Rattus norvegicus), Q62848; Arfgap1-stimulated ARF1 GTP hydrolysis, GDP FP detection; inhibition, % at 16.5 µM; hit rate 0.26% among 360,000; AID 651572, 2012;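 active = inhibition above a per-plate limit, mean inhibition of low control wells plus 3 SD, cut at about 25% in these data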;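 also: 0% = DMSO wells with enzyme and 100% = wells lacking Arfgap1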
Target sequence (Q62848 1-136 limits assumed): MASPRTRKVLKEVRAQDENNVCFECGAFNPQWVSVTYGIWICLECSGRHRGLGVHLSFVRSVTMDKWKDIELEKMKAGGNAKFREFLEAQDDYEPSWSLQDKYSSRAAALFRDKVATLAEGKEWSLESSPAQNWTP
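system = rat Arfgap1 catalytic domain, aa 1-136 | technique = FP, GDP Alexa 633 tracer displaced from anti-GDP antibody, 620/688 nm | compound = one concentration, 16.5 µM, DMSO 1.26% | medium = HEPES-based buffer, pH 7.5 | timing = compound-enzyme preincubation 20 min, reaction 120 min, detection 60 min, 25 °C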
HNF4A DNA FP: change in binding of human HNF4A to DNA, primary screen, biochemical, fluorescence polarization, FITC-DNA | 1 h | Hepatocyte nuclear factor 4-alpha (Homo sapiens), P41235 | activity change, % at 10 µM | AID 1224865, 2016 | hit rate 0.3% among 360,000; in the data active = activity change above about 30%, passing the limit was not always enough
ASAP1 GAP inh: inhibitors of human ASAP1 ArfGAP activity, primary screen, biochemical, fluorescence polarization | Arf-GAP with SH3 domain, ANK repeat and PH domain-containing protein 1 (Homo sapiens), … | ASAP1-stimulated ARF1 GTP hydrolysis, GDP FP detection | inhibition, % at 16.5 µM | hit rate 0.19% among 360,000 | AID 624377, 2012; in the data active = inhibition above about 25%;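 also: 0% = vehicle with enzyme and substrate and 100% = no enzyme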
Target sequence (Q9ULH1 325-724 limits assumed): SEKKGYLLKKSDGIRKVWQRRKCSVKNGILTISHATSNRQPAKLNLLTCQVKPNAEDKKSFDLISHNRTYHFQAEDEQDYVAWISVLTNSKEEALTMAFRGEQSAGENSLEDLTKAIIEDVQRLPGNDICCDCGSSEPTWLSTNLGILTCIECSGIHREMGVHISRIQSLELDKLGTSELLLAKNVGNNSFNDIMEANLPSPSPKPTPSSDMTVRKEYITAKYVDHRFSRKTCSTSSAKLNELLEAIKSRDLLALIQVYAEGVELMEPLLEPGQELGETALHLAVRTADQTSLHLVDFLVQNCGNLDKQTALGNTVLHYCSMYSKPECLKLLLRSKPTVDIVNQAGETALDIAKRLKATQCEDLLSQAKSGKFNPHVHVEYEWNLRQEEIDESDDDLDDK
Active calls of the source: *. Only some compounds are listed: those with a hit (about 0.95% of all), similar ones and a draw of the others.

Screening CCN1CCN(Cc2c(O)ccc3c2O/C(=C\C=C\c2ccccc2OC)C3=O)CC1 returned CSN inh 29, ARFGAP1 inhibitor -2, HNF4A DNA FP 47* and ASAP1 GAP inh -16.
CCOC1=C2[C@H](c3ccccc3)N(S(=O)(=O)c3ccccc3)C[C@H]2n2c(=O)n(-c3ccccc3)c(=O)n2C1 was read as CSN inh -2, ARFGAP1 inhibitor 6, HNF4A DNA FP -5 and ASAP1 GAP inh 0.
`COc1cc2cc(Oc3ccc4ccc(=O)oc4c3)c(=O)oc2cc1O[C@@H]1O[C@H](CO)[C@@H](O)[C@H](O)[C@H]1O` gave CSN inh 38*, ARFGAP1 inhibitor 10, HNF4A DNA FP -27 and ASAP1 GAP inh 2.
For CCOC(=O)c1cnc(-n2nc(C)cc2C)nc1NCc1ccccc1 the results were CSN inh 6, ARFGAP1 inhibitor -8, HNF4A DNA FP 3 and ASAP1 GAP inh -8.
`CCCC(C)C(=O)NC1CCCCN(C)C1=O` (stereo not drawn) gave ARFGAP1 inhibitor 6 and ASAP1 GAP inh 0.
For CCCN1CCCCC(NC(=O)c2cccs2)C1=O (stereo not drawn) the results were ARFGAP1 inhibitor -2 and ASAP1 GAP inh -1.
`COc1cc(/C=C2\SC(=S)N(NC(C)=O)C2=O)ccc1OC(=O)c1ccco1` gave CSN inh 16, ARFGAP1 inhibitor 1, HNF4A DNA FP 27 and ASAP1 GAP inh 3.
CC1=C(C(=O)N2CCOCC2)CC(CC(=O)NCC2CCCCC2)C(=O)N1Cc1ccccc1 (stereo not drawn) was read as CSN inh 3, ARFGAP1 inhibitor -10, HNF4A DNA FP 0 and ASAP1 GAP inh 4.
`Cc1cc2c(c(=O)o1)[C@@]1(C(=O)N(C)c3ccccc31)C1=C(CC(C)(C)OC1=O)O2` gave ARFGAP1 inhibitor -1 and ASAP1 GAP inh -9.
`CC1(C)OC(c2ccccc2)=C/C(=C/C=C2C(=O)c3ccccc3C2=O)O1` gave CSN inh 29, ARFGAP1 inhibitor 2, HNF4A DNA FP 84* and ASAP1 GAP inh 7.
CN(C)c1ccc(/C=C(/NC(=O)c2ccccc2)C(=O)NCCCn2ccnc2)cc1 was read as CSN inh 72* and HNF4A DNA FP 14.
For CCCCCCCCCCCCCCC[C@@H](O)[C@@H](N)CO the results were CSN inh 84*, ARFGAP1 inhibitor -3, HNF4A DNA FP 121* and ASAP1 GAP inh 4.
For O=C(N/N=C/c1ccc(-c2ccc([N+](=O)[O-])cc2)o1)c1cccnc1 the results were CSN inh 8, ARFGAP1 inhibitor 11, HNF4A DNA FP 8 and ASAP1 GAP inh -11.
Screening NC(=O)c1ncn([C@@H]2O[C@H](C(=O)N3CCCN(Cc4ccccc4F)CC3)[C@@H](O)[C@H]2O)n1 returned ARFGAP1 inhibitor 10 and ASAP1 GAP inh -3.
Screening CCOC(=O)C1=CCC(C(C)(C)C)N(S(=O)(=O)c2ccc(C)cc2)C1 (stereo not drawn) returned CSN inh 110*, ARFGAP1 inhibitor -10, HNF4A DNA FP -1 and ASAP1 GAP inh 4.
For COC12CC(=O)C(C(C)=O)=C(O)C1(C)c1c(O)c(C)c(O)c(C(C)=O)c1O2 (stereo not drawn) the results were CSN inh 43*, ARFGAP1 inhibitor 3, HNF4A DNA FP 65* and ASAP1 GAP inh 7.
Cc1ccc(N(C(=O)c2snc(C(N)=O)c2N)C(CC(C)C)C(=O)NC2CCCC2)cc1 (stereo not drawn) was read as CSN inh 110*, ARFGAP1 inhibitor 13, HNF4A DNA FP -2 and ASAP1 GAP inh -4.
O=C(CNS(=O)(=O)c1ccc2ccccc2c1)OCc1nnc(-c2ccccc2)o1 was read as CSN inh -1, ARFGAP1 inhibitor 4, HNF4A DNA FP -2 and ASAP1 GAP inh -19.
O=C(O)c1ccc(S(=O)(=O)NCC2CCCCC2)cc1 was read as CSN inh -3, ARFGAP1 inhibitor 14, HNF4A DNA FP 72* and ASAP1 GAP inh 2.
Screening CN(C(=S)NC(=O)c1ccc(Cl)cc1)C1CCCCC1 returned CSN inh -2, ARFGAP1 inhibitor 5, HNF4A DNA FP 0 and ASAP1 GAP inh 1.
`O=c1oc2ccccc2n1CCn1c2ccccc2c2nc3ccccc3nc21` gave CSN inh 52*, ARFGAP1 inhibitor 1, HNF4A DNA FP -1 and ASAP1 GAP inh -2.
For COc1ccccc1-c1cccc2c3c([nH]c12)[C@@H]1C[C@H]2[C@@H](C(=O)N1CC3)[C@H](C)ON2C the results were ARFGAP1 inhibitor -10 and ASAP1 GAP inh 1.
CN(C)c1ccc(/C=C/c2nc3ccccc3s2)cc1 was read as CSN inh 18, ARFGAP1 inhibitor -5, HNF4A DNA FP 36* and ASAP1 GAP inh 10.
Screening COc1cccc(C(=O)N[C@H](C(=O)N2CCC[C@H]2C(=O)NCCc2ccccc2Cl)C(C)C)c1 returned ARFGAP1 inhibitor 3 and ASAP1 GAP inh 12.
Screening COc1cc(/C=C2\C(=O)N(c3ccccc3)N=C2C)ccc1Oc1ccc([N+](=O)[O-])cc1[N+](=O)[O-] returned CSN inh -3, ARFGAP1 inhibitor 14, HNF4A DNA FP -2 and ASAP1 GAP inh -7.
`CCOC(=O)C1=C(C)N=c2s/c(=C/c3ccc(OCC(=O)O)cc3)c(=O)n2C1c1cc(OC)c(OC)c(OC)c1` (stereo not drawn) gave CSN inh 4, ARFGAP1 inhibitor -4, HNF4A DNA FP 1 and ASAP1 GAP inh -16.
Screening NC(=O)c1ccccc1NC(=O)c1ccc2ccccc2c1 returned CSN inh -2, ARFGAP1 inhibitor -4, HNF4A DNA FP -2 and ASAP1 GAP inh -2.
`Cc1cc(SCc2cccc(C(F)(F)F)c2)nc(=O)[nH]1` gave CSN inh 5 and HNF4A DNA FP 25.
COC(=O)C1=C(C)N(Cc2cccc(C(F)(F)F)c2)C(=NCc2cc(OC)c(OC)c(OC)c2)NC1c1ccc(Cl)cc1 (stereo not drawn) was read as ARFGAP1 inhibitor -5 and ASAP1 GAP inh -6.
For CCCCN1C(=O)C(=O)NC[C@H]1Cc1cccc2ccccc12 the results were CSN inh 51*, ARFGAP1 inhibitor 0, HNF4A DNA FP 3 and ASAP1 GAP inh 3.
O=C(Cc1ccccc1)NCC(=O)OCc1cccc([N+](=O)[O-])c1 was read as CSN inh 38*, ARFGAP1 inhibitor -5, HNF4A DNA FP 1 and ASAP1 GAP inh -6.
CC1CCc2c(sc(Nc3nc4c(F)cccc4s3)c2C(N)=O)C1 (stereo not drawn) was read as CSN inh 12, ARFGAP1 inhibitor 7, HNF4A DNA FP 37* and ASAP1 GAP inh 8.
For Cc1cc(=O)[nH]c(N/N=C/c2cccc(Br)c2)n1 the results were CSN inh 4, ARFGAP1 inhibitor 14, HNF4A DNA FP 5 and ASAP1 GAP inh -8.
`O=C(N/N=C/c1c(O)ccc2ccccc12)c1cccnc1` gave CSN inh 28, ARFGAP1 inhibitor 4, HNF4A DNA FP 43* and ASAP1 GAP inh 11.
Screening CSCC[C@H](NC(=O)OCc1ccccc1)C(=O)O returned CSN inh -1, ARFGAP1 inhibitor 5, HNF4A DNA FP -2 and ASAP1 GAP inh 1.
